Measured values reported in ChEMBL document CHEMBL1944580, “Synthesis of novel sulfonamide-1,2,4-triazoles, 1,3,4-thiadiazoles and 1,3,4-oxadiazoles, as potential antibacterial and antifungal agents. Biological evaluation and conformational analysis studies” (2012).
Converted amounts (≈) assume the structure as drawn.

Assays:
Talaromyces funiculosus [1] = assay: Antifungal activity against Penicillium funiculosum ATCC 36839 after 72 hrs by serial dilution method; format: functional; conditions: ATCC 36839, 72 h
In short: (§1)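 Modified microdilution MIC. Spores were washed from malt agar cultures with sterile 0.85% saline containing 0.1% Tween 80 and adjusted to about 1.0 × 10^5 per 100 µl well in malt broth. Compounds were dissolved in DMSO (1 mg/ml). Plates incubated 72 h at 28 °C. MIC is the lowest concentration with no visible growth under a binocular microscope. Bifonazole and ketoconazole were the references.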

Aspergillus flavus [2] = assay: Antifungal activity against Aspergillus flavus ATCC 9643 treated for 72 hrs followed by sub-cultivated for 5 days by serial dilution method; format: functional
In short: (§2)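 MFC obtained after the 72 h, 28 °C malt-broth microdilution (spore inoculum about 1.0 × 10^5 per well, compounds from 1 mg/ml DMSO). 2 µl was serially subcultured into 100 µl broth per well and incubated a further 5 days at 28 °C. MFC is the lowest concentration with no visible growth, taken as 99.5% killing of the original inoculum.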

Pseudomonas aeruginosa [3] = assay: Antibacterial activity against Pseudomonas aeruginosa ATCC 27853 treated for 24 hrs followed by sub-cultivated for 72 hrs by micro dilution method; format: functional
In short: (§3)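 2 µl from each well was serially subcultured into 100 µl fresh broth per well and incubated a further 72 h. MBC is the lowest concentration with no visible growth, taken as 99.5% killing of the original inoculum. Streptomycin and ampicillin were the positive controls.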

Penicillium ochrochloron [4] = assay: Antifungal activity against Penicillium ochrochloron ATCC 9112 treated for 72 hrs followed by sub-cultivated for 5 days by serial dilution method; format: functional; in short: as §2
Fulvia fulva [5] = assay: Antifungal activity against Fulvia fulva treated for 72 hrs followed by sub-cultivated for 5 days by serial dilution method; format: functional; in short: as §2
Escherichia coli [6] = assay: Antibacterial activity against Escherichia coli ATCC 35210 after 24 hrs by micro dilution method; format: functional; conditions: ATCC 35210, 24 h
In short: (§4)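 Microdilution MIC in 96-well plates. Bacterial suspensions adjusted in sterile saline to 1.0 × 10^5 CFU/ml, giving 1.0 × 10^4 cfu per well in LB broth. Compounds tested at up to 1 mg/ml. Plates incubated 24 h. MIC taken as the lowest concentration with no visible growth under a binocular microscope. OD at 655 nm was also read against a blank and the positive control. Streptomycin and ampicillin were the positive controls.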

Enterobacter cloacae [7] = assay: Antibacterial activity against Enterobacter cloacae human isolate after 24 hrs by micro dilution method; format: functional; in short: as §4
Listeria monocytogenes [8] = assay: Antibacterial activity against Listeria monocytogenes NCTC 7973 after 24 hrs by micro dilution method; format: functional; conditions: NCTC 7973, 24 h; in short: as §4
Staphylococcus aureus [9] = assay: Antibacterial activity against Staphylococcus aureus ATCC 6538 treated for 24 hrs followed by sub-cultivated for 72 hrs by micro dilution method; format: functional; in short: as §3
Salmonella typhimurium [10] = assay: Antibacterial activity against Salmonella Typhimurium ATCC 13311 treated for 24 hrs followed by sub-cultivated for 72 hrs by micro dilution method; format: functional, Salmonella enterica subsp. enterica serovar Typhimurium; conditions: Salmonella enterica; in short: as §3
Micrococcus flavus [11] = assay: Antibacterial activity against Micrococcus flavus ATCC 10240 treated for 24 hrs followed by sub-cultivated for 72 hrs by micro dilution method; format: functional; in short: as §3
Pseudomonas aeruginosa [12] = assay: Antibacterial activity against Pseudomonas aeruginosa ATCC 27853 after 24 hrs by micro dilution method; format: functional; conditions: ATCC 27853, 24 h; in short: as §4
Talaromyces funiculosus [13] = assay: Antifungal activity against Penicillium funiculosum ATCC 36839 treated for 72 hrs followed by sub-cultivated for 5 days by serial dilution method; format: functional; in short: as §2
Aspergillus versicolor [14] = assay: Antifungal activity against Aspergillus versicolor ATCC 11730 treated for 72 hrs followed by sub-cultivated for 5 days by serial dilution method; format: functional; in short: as §2
Aspergillus niger [15] = assay: Antifungal activity against Aspergillus niger ATCC 6275 treated for 72 hrs followed by sub-cultivated for 5 days by serial dilution method; format: functional; in short: as §2
Trichoderma viride [16] = assay: Antifungal activity against Trichoderma viride IAM 5061 treated for 72 hrs followed by sub-cultivated for 5 days by serial dilution method; format: functional; in short: as §2
Penicillium ochrochloron [17] = assay: Antifungal activity against Penicillium ochrochloron ATCC 9112 after 72 hrs by serial dilution method; format: functional; conditions: ATCC 9112, 72 h; in short: as §1
Bacillus cereus [18] = assay: Antibacterial activity against Bacillus cereus clinical isolate after 24 hrs by micro dilution method; format: functional; in short: as §4
Bacillus cereus [19] = assay: Antibacterial activity against Bacillus cereus clinical isolate treated for 24 hrs followed by sub-cultivated for 72 hrs by micro dilution method; format: functional; in short: as §3
Aspergillus versicolor [20] = assay: Antifungal activity against Aspergillus versicolor ATCC 11730 after 72 hrs by serial dilution method; format: functional; conditions: ATCC 11730, 72 h; in short: as §1
Fulvia fulva [21] = assay: Antifungal activity against Fulvia fulva after 72 hrs by serial dilution method; format: functional; in short: as §1
Aspergillus fumigatus [22] = assay: Antifungal activity against Aspergillus fumigatus human isolate after 72 hrs by serial dilution method; format: functional; in short: as §1
Staphylococcus aureus [23] = assay: Antibacterial activity against Staphylococcus aureus ATCC 6538 after 24 hrs by micro dilution method; format: functional; conditions: ATCC 6538, 24 h; in short: as §4
Aspergillus fumigatus [24] = assay: Antifungal activity against Aspergillus fumigatus human isolate treated for 72 hrs followed by sub-cultivated for 5 days by serial dilution method; format: functional; in short: as §2
Aspergillus niger [25] = assay: Antifungal activity against Aspergillus niger ATCC 6275 after 72 hrs by serial dilution method; format: functional; conditions: ATCC 6275, 72 h; in short: as §1
Listeria monocytogenes [26] = assay: Antibacterial activity against Listeria monocytogenes NCTC 7973 treated for 24 hrs followed by sub-cultivated for 72 hrs by micro dilution method; format: functional; in short: as §3
Salmonella typhimurium [27] = assay: Antibacterial activity against Salmonella Typhimurium ATCC 13311 after 24 hrs by micro dilution method; format: functional, Salmonella enterica subsp. enterica serovar Typhimurium; conditions: Salmonella enterica, ATCC 13311, 24 h; in short: as §4
Enterobacter cloacae [28] = assay: Antibacterial activity against Enterobacter cloacae human isolate treated for 24 hrs followed by sub-cultivated for 72 hrs by micro dilution method; format: functional; in short: as §3
Escherichia coli [29] = assay: Antibacterial activity against Escherichia coli ATCC 35210 treated for 24 hrs followed by sub-cultivated for 72 hrs by micro dilution method; format: functional; in short: as §3
Trichoderma viride [30] = assay: Antifungal activity against Trichoderma viride IAM 5061 after 72 hrs by serial dilution method; format: functional; conditions: IAM 5061, 72 h; in short: as §1
Aspergillus flavus [31] = assay: Antifungal activity against Aspergillus flavus ATCC 9643 after 72 hrs by serial dilution method; format: functional; conditions: ATCC 9643, 72 h; in short: as §1
Micrococcus flavus [32] = assay: Antibacterial activity against Micrococcus flavus ATCC 10240 after 24 hrs by micro dilution method; format: functional; conditions: ATCC 10240, 24 h; in short: as §4

| SMILES | MIC (Talaromyces funiculosus [1]) | MFC (Aspergillus flavus [2]) | MBC (Pseudomonas aeruginosa [3]) | MFC (Penicillium ochrochloron [4]) | MFC (Fulvia fulva [5]) | MIC (Escherichia coli [6]) | MIC (Enterobacter cloacae [7]) | MIC (Listeria monocytogenes [8]) | MBC (Staphylococcus aureus [9]) | MBC (Salmonella typhimurium [10]) | MBC (Micrococcus flavus [11]) | MIC (Pseudomonas aeruginosa [12]) | MFC (Talaromyces funiculosus [13]) | MFC (Aspergillus versicolor [14]) | MFC (Aspergillus niger [15]) | MFC (Trichoderma viride [16]) | MIC (Penicillium ochrochloron [17]) | MIC (Bacillus cereus [18]) | MBC (Bacillus cereus [19]) | MIC (Aspergillus versicolor [20]) | other results |
| --- | --- | --- | --- | --- | --- | --- | --- | --- | --- | --- | --- | --- | --- | --- | --- | --- | --- | --- | --- | --- | --- |
| CCNc1nnc(Cc2cc(OC)c(OC)cc2S(=O)(=O)N(C)C)s1 | 130 µM (≈ 50.2 µg/mL) | 260 µM (≈ 100 µg/mL) | 260 µM (≈ 100 µg/mL) | 260 µM (≈ 100 µg/mL) | 70 µM (≈ 27.1 µg/mL) | 260 µM (≈ 100 µg/mL) | 520 µM (≈ 201 µg/mL) | 520 µM (≈ 201 µg/mL) | 520 µM (≈ 201 µg/mL) | 260 µM (≈ 100 µg/mL) | 520 µM (≈ 201 µg/mL) | 260 µM (≈ 100 µg/mL) | 260 µM (≈ 100 µg/mL) | 520 µM (≈ 201 µg/mL) | 260 µM (≈ 100 µg/mL) | 130 µM (≈ 50.2 µg/mL) | 130 µM (≈ 50.2 µg/mL) | 260 µM (≈ 100 µg/mL) | 260 µM (≈ 100 µg/mL) | 260 µM (≈ 100 µg/mL) | MIC (Fulvia fulva [21]): 70 µM (≈ 27.1 µg/mL); MIC (Aspergillus fumigatus [22]): 130 µM (≈ 50.2 µg/mL); MIC (Staphylococcus aureus [23]): 520 µM (≈ 201 µg/mL); MFC (Aspergillus fumigatus [24]): 260 µM (≈ 100 µg/mL); MIC (Aspergillus niger [25]): 130 µM (≈ 50.2 µg/mL); MBC (Listeria monocytogenes [26]): 520 µM (≈ 201 µg/mL); MIC (Salmonella typhimurium [27]): 260 µM (≈ 100 µg/mL); MBC (Enterobacter cloacae [28]): 520 µM (≈ 201 µg/mL); MBC (Escherichia coli [29]): 260 µM (≈ 100 µg/mL); MIC (Trichoderma viride [30]): 70 µM (≈ 27.1 µg/mL); MIC (Aspergillus flavus [31]): 130 µM (≈ 50.2 µg/mL); MIC (Micrococcus flavus [32]): 260 µM (≈ 100 µg/mL) |
| CCCNc1nnc(Cc2cc(OC)c(OC)cc2S(=O)(=O)N(C)C)s1 | 130 µM (≈ 52.1 µg/mL) | 250 µM (≈ 100 µg/mL) | 500 µM (≈ 200 µg/mL) | 250 µM (≈ 100 µg/mL) | 130 µM (≈ 52.1 µg/mL) | 250 µM (≈ 100 µg/mL) | 500 µM (≈ 200 µg/mL) | 500 µM (≈ 200 µg/mL) | 500 µM (≈ 200 µg/mL) | 500 µM (≈ 200 µg/mL) | 500 µM (≈ 200 µg/mL) | 500 µM (≈ 200 µg/mL) | 250 µM (≈ 100 µg/mL) | 500 µM (≈ 200 µg/mL) | 130 µM (≈ 52.1 µg/mL) | 130 µM (≈ 52.1 µg/mL) | 130 µM (≈ 52.1 µg/mL) | 250 µM (≈ 100 µg/mL) | 500 µM (≈ 200 µg/mL) | 250 µM (≈ 100 µg/mL) | MIC (Fulvia fulva [21]): 60 µM (≈ 24 µg/mL); MIC (Aspergillus fumigatus [22]): 130 µM (≈ 52.1 µg/mL); MIC (Staphylococcus aureus [23]): 500 µM (≈ 200 µg/mL); MFC (Aspergillus fumigatus [24]): 250 µM (≈ 100 µg/mL); MIC (Aspergillus niger [25]): 60 µM (≈ 24 µg/mL); MBC (Listeria monocytogenes [26]): 500 µM (≈ 200 µg/mL); MIC (Salmonella typhimurium [27]): 250 µM (≈ 100 µg/mL); MBC (Enterobacter cloacae [28]): 500 µM (≈ 200 µg/mL); MBC (Escherichia coli [29]): 250 µM (≈ 100 µg/mL); MIC (Trichoderma viride [30]): 60 µM (≈ 24 µg/mL); MIC (Aspergillus flavus [31]): 130 µM (≈ 52.1 µg/mL); MIC (Micrococcus flavus [32]): 250 µM (≈ 100 µg/mL) |
| COc1cc(Cc2nnc(NC(C)C)s2)c(S(=O)(=O)N(C)C)cc1OC | 250 µM (≈ 100 µg/mL) | 750 µM (≈ 300 µg/mL) | 380 µM (≈ 152 µg/mL) | 750 µM (≈ 300 µg/mL) | 250 µM (≈ 100 µg/mL) | 380 µM (≈ 152 µg/mL) | 460 µM (≈ 184 µg/mL) | 380 µM (≈ 152 µg/mL) | 460 µM (≈ 184 µg/mL) | 500 µM (≈ 200 µg/mL) | 380 µM (≈ 152 µg/mL) | 250 µM (≈ 100 µg/mL) | 500 µM (≈ 200 µg/mL) | 750 µM (≈ 300 µg/mL) | 750 µM (≈ 300 µg/mL) | 250 µM (≈ 100 µg/mL) | 500 µM (≈ 200 µg/mL) | 250 µM (≈ 100 µg/mL) | 500 µM (≈ 200 µg/mL) | 250 µM (≈ 100 µg/mL) | MIC (Fulvia fulva [21]): 130 µM (≈ 52.1 µg/mL); MIC (Aspergillus fumigatus [22]): 130 µM (≈ 52.1 µg/mL); MIC (Staphylococcus aureus [23]): 380 µM (≈ 152 µg/mL); MFC (Aspergillus fumigatus [24]): 250 µM (≈ 100 µg/mL); MIC (Aspergillus niger [25]): 250 µM (≈ 100 µg/mL); MBC (Listeria monocytogenes [26]): 460 µM (≈ 184 µg/mL); MIC (Salmonella typhimurium [27]): 250 µM (≈ 100 µg/mL); MBC (Enterobacter cloacae [28]): 460 µM (≈ 184 µg/mL); MBC (Escherichia coli [29]): 460 µM (≈ 184 µg/mL); MIC (Trichoderma viride [30]): 130 µM (≈ 52.1 µg/mL); MIC (Aspergillus flavus [31]): 250 µM (≈ 100 µg/mL); MIC (Micrococcus flavus [32]): 380 µM (≈ 152 µg/mL) |
